Assay results from ChEMBL document CHEMBL1155315, “Towards to hENT1-nucleoside transporter selective imaging agents. Synthesis and in vitro evaluation of the radiolabeled SAENTA analogues” (Bioorg Med Chem Lett, 2009).
pIC50, pKd, pKi: −log10 of the molar value.

What was measured:
[1] = biological target: T1, Equilibrative nucleoside transporter 1 (Homo sapiens) (UniProt Q99808); test: (§1) Binding affinity to human ENT1 in Capan1 cells by flow cytometry; type: cell-based; conditions: CAPAN-1
T1 sequence (whole entry): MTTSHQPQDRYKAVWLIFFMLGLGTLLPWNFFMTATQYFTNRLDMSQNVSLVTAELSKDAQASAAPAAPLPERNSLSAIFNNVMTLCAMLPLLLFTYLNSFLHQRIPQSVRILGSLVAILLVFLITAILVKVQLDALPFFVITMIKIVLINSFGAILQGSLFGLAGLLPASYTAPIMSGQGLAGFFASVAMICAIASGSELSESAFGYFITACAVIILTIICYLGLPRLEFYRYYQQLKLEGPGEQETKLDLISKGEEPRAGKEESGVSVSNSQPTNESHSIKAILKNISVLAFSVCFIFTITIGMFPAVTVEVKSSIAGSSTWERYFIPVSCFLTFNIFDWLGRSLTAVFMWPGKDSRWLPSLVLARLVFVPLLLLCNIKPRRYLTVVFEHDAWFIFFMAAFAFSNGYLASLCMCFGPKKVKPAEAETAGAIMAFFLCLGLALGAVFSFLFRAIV
In short: (§2)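 Apparent KD and Bmax of SAENTA-fluorescein on each cell line, from flow-cytometric binding over a range of SAENTA-fluorescein concentrations. Specific binding is total minus nonspecific fluorescence, with nonspecific fluorescence measured in the presence of 7.2 μM NBMPR. Saturation parameters come from curve fitting; Bmax is given as mean fluorescence units per 10^4 cells.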

[2] = biological target: T2, Equilibrative nucleoside transporter 1 (Homo sapiens, UniProt Q99808); test: as §1; type: cell-based, CAPAN-1; in short: as §2
T2 sequence (Q99808 whole entry): T1 sequence (whole entry)

[3] = biological target: T1, Equilibrative nucleoside transporter 1 (Homo sapiens); test: (§3) Binding affinity to human ENT1 in panc1 cells by flow cytometry; type: cell-based; in short: as §2
[4] = biological target: T2, Equilibrative nucleoside transporter 1; test: as §3; type: cell-based; in short: as §2
[5] = biological target: T1, Equilibrative nucleoside transporter 1 (Homo sapiens); test: (§4) Binding affinity to human ENT1 in MIA-PaCa2 cells by flow cytometry; type: cell-based; in short: as §2
[6] = biological target: T2, Equilibrative nucleoside transporter 1; test: as §4; type: cell-based; in short: as §2
[7] = biological target: T1, Equilibrative nucleoside transporter 1 (Homo sapiens); test: (§5) Binding affinity to human ENT1 in SK-PC1 cells by flow cytometry; type: cell-based; in short: as §2
[8] = biological target: T2, Equilibrative nucleoside transporter 1; test: as §5; type: cell-based; in short: as §2
[9] = biological target: T1, Equilibrative nucleoside transporter 1 (Homo sapiens); test: (§6) Binding affinity to human ENT1 in BX-PC3 cells by flow cytometry; type: cell-based; conditions: BXPC-3; in short: as §2
[10] = biological target: T2, Equilibrative nucleoside transporter 1; test: as §6; type: cell-based, BXPC-3; in short: as §2
[11] = biological target: T1, Equilibrative nucleoside transporter 1 (Homo sapiens); test: (§7) Binding affinity to human ENT1 in HL60 cells by flow cytometry; type: cell-based; conditions: HL-60; in short: as §2
[12] = biological target: T2, Equilibrative nucleoside transporter 1; test: as §7; type: cell-based, HL-60; in short: as §2
[13] = biological target: T2, Equilibrative nucleoside transporter 1; test: Displacement of SAENTA-fluorescein from human ENT1 in HL60 cells by flow cytometry; type: cell-based, HL-60
In short: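 HL60 cells were preincubated with the inhibitor, then exposed to 50 nM SAENTA-fluorescein and analysed by flow cytometry (example inhibitor levels 5, 25 and 50 nM). IC50 is the concentration inhibiting 50% of SAENTA-fluorescein binding, from nonlinear regression of inhibitor concentration–fluorescence curves. Ki = IC50/(1+[S]/KD), using the SAENTA-fluorescein concentration and KD.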

SMILES | Bmax [1] [MFU] | pKd [2] | Bmax [3] [MFU] | pKd [4] | Bmax [5] [MFU] | pKd [6] | Bmax [7] [MFU] | pKd [8] | Bmax [9] [MFU] | pKd [10] | Bmax [11] [MFU] | pKd [12] | pIC50 [13] | pKi [13]
O=C(CCCCCNC(=O)c1ccc2c(c1)C(=O)OC21c2ccc(O)cc2Oc2cc(O)ccc21)NCCSC[C@H]1O[C@@H](n2cnc3c(NCc4ccc([N+](=O)[O-])cc4)ncnc32)[C@H](O)[C@@H]1O | 9.5 | 9.49 | 49.8 | 8.42 | 30.7 | 9.04 | 2.6 | 9.40 | 6.7 | 9.44 | 21.1 | 9.59 |  | 
O=C(CCCCCNC(=O)c1cccc(I)c1)NCCSC[C@H]1O[C@@H](n2cnc3c(NCc4ccc([N+](=O)[O-])cc4)ncnc32)[C@H](O)[C@@H]1O |  |  |  |  |  |  |  |  |  |  |  |  | 8.85 | 10.74
O=C(CCCCCNC(=O)c1ccc(F)cc1)NCCSC[C@H]1O[C@@H](n2cnc3c(NCc4ccc([N+](=O)[O-])cc4)ncnc32)[C@H](O)[C@@H]1O |  |  |  |  |  |  |  |  |  |  |  |  | 8.29 | 10.19
